The chains are these.
B1: tRNA (parent)
chain: GUUCCGUUGGCGUAAUGGUAACGCGUCUCCCUCCUAAGGAGAAGACUGCGGGUUCGAGUCCCGUACGGAACG

This sample holds only a part of the variants without activity.

Variants of B1 are the subject of this series. Put plainly: yeast fitness relative to wild type (ratio to wild type); higher = fitter; tRNA-Arg(CCU), competitive growth, 37 C, YPD. In a few lines:
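Changes in genotype frequencies gave Darwinian fitness relative to wild type. Frequencies were read by 100-nucleotide paired-end sequencing of gene amplicons before and after pooled Saccharomyces cerevisiae strains, carrying tRNA-Arg(CCU) gene variants at the native locus, were competed in YPD at 37°C for 24 hours in six replicates. A genotype was kept only with ≥ 100 starting reads, and estimates < 0.5 were set to 0.5.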
With G10A U19C A36G G48A C49G, the yeast fitness was not above 0.5.

In the case of G10C C24G C46U, the yeast fitness came out at 0.702. To G10A G44C belongs 0.79; to G10A G44A, 0.786; to G10C A20U C60G, 0.587.

Regarding G10A U35C A42C A43C, the yeast fitness is not above 0.5. Consider G10A U35G A37U U47C G56C U64C A69C, for which the yeast fitness is not above 0.5. To G10A G12C A21U A42U belongs not above 0.5; to G10A C30U, 0.748; to G10A C30A, 0.64.

As to G10A C30G, the yeast fitness came to 0.511.

Take G10A U54C: the yeast fitness worked out at 0.643. To G10A U54A belongs 0.698; to G10A G51A C55G G67U G68C, not above 0.5. To G10C A14G C22U A37G A40U C46A U54C belongs not above 0.5; to G10A G17A G39C A45C C49G, not above 0.5. The figure for G10A U16A A65C is not above 0.5.

With G10A U16A C24A G39C A43U C60U, the yeast fitness was not above 0.5. For G10C A57U, the yeast fitness is 0.548. To G10C A57G belongs 0.604; to G10A G12A C29G A65U, not above 0.5. To G10A G18A C46A belongs 0.539; to G10A C33U A45U G48C U64A, not above 0.5; to G10C A14U C29G, 0.584. The figure for G10C A14U U19A C22U C60U G68C is not above 0.5; for G10A C30A C55A G58A it is not above 0.5. Regarding G10C C11G C22A C30G U53A, the yeast fitness stood at 0.653. Consider G10C C11G C24G, for which the yeast fitness came out at 0.577.

Turning to G10A U13A A14C A43U C60G, the yeast fitness was not above 0.5.

Consider G10A U26A C49U C66U, for which the yeast fitness was not above 0.5.

For G10A C30A A42G A43U, the yeast fitness is not above 0.5. To G10A U19A A40C belongs not above 0.5. To G10A G23A A45G belongs not above 0.5.

For G10C A14C A15G U64G, the yeast fitness was not above 0.5. The figure for G10A U13C A21U is not above 0.5; for G10A C30G C46U it is not above 0.5; for G10C A37U G58A it is 0.608. Turning to G10C A21C U26C C31A A42U, the yeast fitness was not above 0.5.

Consider G10A G23A U35G, for which the yeast fitness is not above 0.5.

As for G10A C62G, the yeast fitness was 0.64. As for G10C A21C U26G C34U A40G G51A, the yeast fitness is 0.598. Consider G10A G17A A37U, for which the yeast fitness is not above 0.5. To G10C A36C A57C belongs not above 0.5; to G10C C11U C29G C55U, 0.556.

In the case of G10A U19A A40C A42C, the yeast fitness turned out to be 0.541. As to G10C A36C C55U, the yeast fitness was not above 0.5. G10A U16A U32C A65G: the yeast fitness was not above 0.5.

For the variant G10C A14G C62U, the yeast fitness is not above 0.5.

As to G10C A20G A21C C27A C49U U54A A70C, the yeast fitness stood at 0.653. The figure for G10A G41C C61G is not above 0.5. With G10C A15G C31A C33U A40C G44C G48U C49G, the yeast fitness was not above 0.5.

On to G10A C46U, for which the yeast fitness worked out at 0.812. As to G10A U19A A42G A65C, the yeast fitness was not above 0.5.

In the case of G10A C33U U64A, the yeast fitness came out at 0.553. To G10A U35G A37U U47C G56C A69C belongs not above 0.5; to G10C A14U U19A C22U C66U, not above 0.5; to G10A U16A C31A G52C, not above 0.5. In the case of G10A G41A C60G A65G, the yeast fitness stood at 0.529.

In the case of G10A G56A, the yeast fitness stood at 0.754.

In the case of G10A U19A G41C C66U, the yeast fitness was found to be 0.617. The figure for G10A C49G is 0.668; for G10A C49U it is 0.697. As for G10C C11A A37C C49G C62U, the yeast fitness is not above 0.5. For the variant G10C A14U G25A C27U U53C C61U A70G, the yeast fitness is not above 0.5.

Turning to G10A C30U C60G C66U, the yeast fitness is not above 0.5.

With G10A G17C C22U C30G C33G C61A A69U, the yeast fitness is not above 0.5. For the variant G10A G44A U54C C61U G67A, the yeast fitness was not above 0.5. To G10C A21U C22G G67C belongs 0.765; to G10A G44C G63C, not above 0.5; to G10C C11G C22U C34G A69C, 0.589. On to G10A C31A G41C, for which the yeast fitness is not above 0.5. G10C A20U C22A: the yeast fitness is not above 0.5. Take G10C C11U C29G A42U: the yeast fitness was not above 0.5. The figure for G10A U16A G38A U64C is not above 0.5.

For G10C C22U C60U C61A G63C A65U, the yeast fitness is not above 0.5.

Consider G10A G17A U28C C30G A45C C49U, for which the yeast fitness was not above 0.5. The figure for G10A U53A G58A G68U is not above 0.5; for G10A U13A C24A C55G C62U it is not above 0.5; for G10A U35A G52C C66U it is not above 0.5. To G10A C33U A45U G48C U64A A70U belongs not above 0.5; to G10C A14U C31G, not above 0.5; to G10C A14G U28C G39A A65U, not above 0.5. With G10A G52A A69U, the yeast fitness is not above 0.5.

Source of the values: the RNAGym collection of RNA variant scans (doi:10.1126/science.aae0568).
